Published values from different studies.
Target: Serine/threonine-protein kinase SBK1 (SBK1, Homo sapiens, UniProt Q52WX2)

CCC(=O)N[C@H]1CC[C@@H](C(=O)N(C)c2ccc(-c3nc4ccccc4o3)cc2)C1 — remaining binding (cell-free assay; competition with immobilised ligand; 1 µM): 94%
Cc1cnn2ncc(-c3ccnc(N(C)C)n3)c2c1 — remaining binding (binding; 1 µM): 83%
O=C(NCCCN1CCOCC1)c1ccc(Nc2nccc(-c3cc4ccccc4s3)n2)cc1 — remaining binding (binding; competition with immobilised ligand; 1 µM): 71%
CN(CCCC(F)(F)F)c1nccc(-c2cnn3ncccc23)n1 — remaining binding (binding; 1 µM): 85%
C[C@@H](c1ccc(-n2cnc3c(N)ncnc32)cc1)N1CCc2nn(C)c(Cc3ccccc3)c2C1=O — remaining binding (binding; competition with immobilised ligand; 0.1 µM): 69%
Cc1c[nH]c2nccc(Oc3c(F)cc(Nc4cc(Cl)nc(N)n4)cc3F)c12 — remaining binding (cell-free assay; competition with immobilised ligand; 0.1 µM): 94%
C=CC(=O)N1CCC(C(=O)NCC(=O)N2CCN(c3nc(-c4cnc(N)nc4C(F)F)nc(N4CCOCC4)n3)CC2)CC1 — remaining binding (binding; competition with immobilised ligand; 1 µM): 100%
O=C(Nc1c[nH]nc1C(=O)NC1CCNCC1)c1cc(F)cc(F)c1 — remaining binding (binding; competition with immobilised ligand; 1 µM): 100%
CNC(=O)[C@@H]1CC[C@@H](n2c(-c3ccc4cnccc4c3)nc3ccc(C(=O)NCc4cccc(C(N)=O)c4)cc32)C1 — remaining binding (binding; competition with immobilised ligand; 1 µM): 100%
COc1ncc2cc3ccccc3nc2c1C#N — remaining binding (cell-free assay; competition with immobilised ligand; 5 µM): 82%
N[C@@H]1CCN(c2nccc(-c3cnn4ncccc34)n2)C1 — remaining binding (binding; 1 µM): 94%
CO[C@@H](C)c1c(Nc2ccc([C@H](N(C)C(=O)C3CCS(=O)(=O)CC3)C(F)(F)F)cc2)cnc2cc(Cl)nn12 — remaining binding (cell-free assay; competition with immobilised ligand; 1 µM): 100%
O=C(c1ccc(Nc2ncc(Cl)c(-c3cc4ccccc4s3)n2)cc1)N1CCC(N2CCCC2)CC1 — remaining binding (binding; competition with immobilised ligand; 1 µM): 52%
O=S(=O)(NC1CCC(c2cc(F)ccc2F)(S(=O)(=O)c2ccc(Cl)cc2)CC1)C(F)(F)F (stereo not shown) — remaining binding (cell-free assay; competition with immobilised ligand; 1 µM): 75%
COc1ccnn2ncc(-c3ccnc(N(C)C)n3)c12 — remaining binding (binding; 1 µM): 100%
CCCOc1ccc([C@H]2[C@H](C(=O)O)[C@@H](c3ccc4c(c3)OCO4)CN2CC(=O)Nc2c(CC)cccc2CC)cc1 — remaining binding (cell-free assay; competition with immobilised ligand; 1 µM): 78%
CN(C)c1ncc(F)c(-c2cnn3ncccc23)n1 — remaining binding (binding; 1 µM): 66%
FC(F)(F)Oc1cccc(-c2cnc3ccc(-c4ccncc4)nn23)c1 — remaining binding (binding; competition with immobilised ligand; 5 µM): 85%
C[C@@H]1CCN(c2nccc(-c3cnn4ncccc34)n2)C1 — remaining binding (binding; 1 µM): 85%
O=C(c1ccc(Nc2nccc(-c3cc4ccccc4s3)n2)cc1)N1CCC(N2CCCC2)CC1 — remaining binding (binding; competition with immobilised ligand; 1 µM): 88%
Cc1cc(-n2nc(Cc3cc(F)cc(C(F)(F)F)c3)nc2C)ccc1C(N)=O — remaining binding (cell-free assay; competition with immobilised ligand; 1 µM): 98%
CN(c1nccc(-c2cnn3ncccc23)n1)C1CC1 — remaining binding (binding; 1 µM): 100%
